In ChEMBL document CHEMBL1149336, “Fumarranol, a rearranged fumagillin analogue that inhibits angiogenesis in vivo” (J Med Chem, 2006):
Activity calls are given as the source filed them. The rule behind the calls is not given here.

Legend:
AEC [1] = assay: Antiproliferative activity against BAEC; conditions: Bos taurus
[2] = target: Methionine aminopeptidase 2 (Homo sapiens) (UniProt P50579); assay: Inhibition of human MetAP2 at 100 uM
AEC [3] = assay: Antiproliferative activity against BAEC at 100 uM; assay type: functional, cell-based; conditions: Bos taurus
Mus musculus [4] = assay: Inhibition of VEGF and FGF-stimulated angiogenesis in mouse at 90 mg/kg by Matrigel plug assay; assay type: functional, organism-based; design: dose 90 mg/kg
Summary of the method: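 Matrigel with VEGF and basic FGF injected subcutaneously into mice and left 10 days while new vessels grew in. Compound given at 90 mg/kg/day. Vessel ingrowth was judged by the red colour of the plug and by MAS-trichrome staining of plug slices.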

Mus musculus [5] = assay: Ulceration in mouse at 90 mg/kg; assay type: functional, organism-based; design: dose 90 mg/kg
Summary of the method: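 Mice in the VEGF/bFGF matrigel-plug study were dosed at 90 mg/kg/day and their skin was inspected for ulceration.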

Mus musculus [6] = assay: Inhibition of VEGF and FGF-stimulated angiogenesis in mouse at 30 mg/kg by Matrigel plug assay; assay type: functional, organism-based; design: dose 30 mg/kg
Summary of the method: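 Mice received subcutaneous matrigel containing VEGF and basic FGF, with the agent dosed at 30 mg/kg/day. After 10 days, vessel ingrowth into the plug was judged by the plug's red colour and by MAS-trichrome staining of matrigel slices to visualize blood vessels.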

Mus musculus [7] = assay: Ulceration in mouse at 30 mg/kg; assay type: functional, organism-based; design: dose 30 mg/kg

Sequence of Methionine aminopeptidase 2 (Homo sapiens) (P50579 2-478 limits assumed): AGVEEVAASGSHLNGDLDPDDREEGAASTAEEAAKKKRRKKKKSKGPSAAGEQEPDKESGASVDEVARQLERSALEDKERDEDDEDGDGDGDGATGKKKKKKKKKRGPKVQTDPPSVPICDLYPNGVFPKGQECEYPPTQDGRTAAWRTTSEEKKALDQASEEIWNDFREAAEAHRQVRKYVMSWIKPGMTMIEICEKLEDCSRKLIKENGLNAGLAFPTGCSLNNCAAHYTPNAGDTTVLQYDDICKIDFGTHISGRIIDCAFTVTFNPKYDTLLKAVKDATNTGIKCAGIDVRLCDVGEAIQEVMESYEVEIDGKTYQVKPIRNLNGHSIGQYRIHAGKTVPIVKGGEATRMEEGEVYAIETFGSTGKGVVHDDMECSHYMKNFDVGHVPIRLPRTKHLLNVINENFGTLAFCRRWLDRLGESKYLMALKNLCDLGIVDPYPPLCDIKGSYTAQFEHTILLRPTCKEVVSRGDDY

## CO[C@@H]1C(=O)CC[C@](O)(C=O)[C@H]1[C@@]1(C)O[C@@H]1CC=C(C)C [FUMAGALONE]
AEC [1]
  IC50: 52 nM

## CO[C@]12C(=O)CC[C@@]1(CN1C(=O)c3ccccc3C1=O)C2[C@@]1(C)O[C@@H]1CC=C(C)C (stereo not given in full)
[2]
  Activity: inactive
AEC [3]
  Activity: inactive

## CO[C@@]12C([C@@]3(C)O[C@@H]3CC=C(C)C)[C@]1(CO)CC[C@H]2O (stereo not given in full)
[2]
  Activity: inactive
AEC [3]
  Activity: inactive

## CO[C@]12C(=O)CC[C@@]1(C=O)C2[C@@]1(C)O[C@@H]1CC=C(C)C (stereo not given in full)
AEC [1]
  IC50: 370 nM

## CO[C@]12C(=O)CC[C@@]1(CO)[C@H]2/C(C)=C/CC=C(C)C
AEC [1]
  IC50: 1780 nM

## CO[C@]12C(=O)CC[C@@]1(CO)C2[C@@]1(C)O[C@@H]1CC=C(C)C (stereo not given in full) [FUMARRANOL]
AEC [1]
  IC50: 34 nM
Mus musculus [4]
  Activity: Active
Mus musculus [5]
  Activity: inactive

## CO[C@]12C(=O)CC[C@@]1(CO)C2C(C)CCC=C(C)C (stereo not given in full)
AEC [1]
  IC50: 4000 nM

## CCOC(=O)CCCC/C=C/C[C@H]1O[C@]1(C)C1[C@]2(CO)CCC(=O)[C@]12OC (stereo not given in full)
[2]
  Activity: inactive
AEC [3]
  Activity: inactive

## COC[C@@]12CCC(=O)[C@]1(OC)C2[C@@]1(C)O[C@@H]1CC=C(C)C (stereo not given in full)
[2]
  Activity: inactive
AEC [3]
  Activity: inactive

## CO[C@@H]1[C@H](OC(=O)NC(=O)CCl)CC[C@]2(CO2)[C@H]1[C@@]1(C)O[C@@H]1CC=C(C)C [O-CHLOROACETYLCARBAMOYLFUMAGILLOL]
Mus musculus [6]
  Activity: Active
Mus musculus [7]
  Activity: Active
AEC [1]
  IC50: 0.037 nM

## CO[C@]12C(=O)/C(=C/c3ccco3)C[C@@]1(CO)C2[C@@]1(C)O[C@@H]1CC=C(C)C (stereo not given in full)
[2]
  Activity: inactive
AEC [3]
  Activity: inactive
